In ChEMBL document CHEMBL4130391, “Novel methyl indolinone-6-carboxylates containing an indole moiety as angiokinase inhibitors” (Eur J Med Chem, 2017):
pIC50: −log10 of the molar value. Each block holds one compound with its values, some of them ahead of it.

What was measured:
MCF7 [1] = experiment: Antiproliferative activity against human MCF7 cells after 72 hrs by MTT assay; assay type: functional, cell-based; conditions: MCF7, 72 h
HT-29 [2] = experiment: Antiproliferative activity against human HT-29 cells after 72 hrs by MTT assay; assay type: functional, cell-based; conditions: HT-29, 72 h
[3] = biological target: T1, Vascular endothelial growth factor receptor 2 (Homo sapiens, UniProt P35968); experiment: (§1) Inhibition of N-terminal biotinylated DYKDDDDK tagged human VEGFR2 (790 to 1356 end residues) cytoplasmic domain expressed in baculovirus expression system preincubated for 10 mins followed by fluorescein amidite-labelled peptide substrate addition measured after 1 hr by mobility shift assay
T1 sequence (P35968 whole entry, the tested form may be a part): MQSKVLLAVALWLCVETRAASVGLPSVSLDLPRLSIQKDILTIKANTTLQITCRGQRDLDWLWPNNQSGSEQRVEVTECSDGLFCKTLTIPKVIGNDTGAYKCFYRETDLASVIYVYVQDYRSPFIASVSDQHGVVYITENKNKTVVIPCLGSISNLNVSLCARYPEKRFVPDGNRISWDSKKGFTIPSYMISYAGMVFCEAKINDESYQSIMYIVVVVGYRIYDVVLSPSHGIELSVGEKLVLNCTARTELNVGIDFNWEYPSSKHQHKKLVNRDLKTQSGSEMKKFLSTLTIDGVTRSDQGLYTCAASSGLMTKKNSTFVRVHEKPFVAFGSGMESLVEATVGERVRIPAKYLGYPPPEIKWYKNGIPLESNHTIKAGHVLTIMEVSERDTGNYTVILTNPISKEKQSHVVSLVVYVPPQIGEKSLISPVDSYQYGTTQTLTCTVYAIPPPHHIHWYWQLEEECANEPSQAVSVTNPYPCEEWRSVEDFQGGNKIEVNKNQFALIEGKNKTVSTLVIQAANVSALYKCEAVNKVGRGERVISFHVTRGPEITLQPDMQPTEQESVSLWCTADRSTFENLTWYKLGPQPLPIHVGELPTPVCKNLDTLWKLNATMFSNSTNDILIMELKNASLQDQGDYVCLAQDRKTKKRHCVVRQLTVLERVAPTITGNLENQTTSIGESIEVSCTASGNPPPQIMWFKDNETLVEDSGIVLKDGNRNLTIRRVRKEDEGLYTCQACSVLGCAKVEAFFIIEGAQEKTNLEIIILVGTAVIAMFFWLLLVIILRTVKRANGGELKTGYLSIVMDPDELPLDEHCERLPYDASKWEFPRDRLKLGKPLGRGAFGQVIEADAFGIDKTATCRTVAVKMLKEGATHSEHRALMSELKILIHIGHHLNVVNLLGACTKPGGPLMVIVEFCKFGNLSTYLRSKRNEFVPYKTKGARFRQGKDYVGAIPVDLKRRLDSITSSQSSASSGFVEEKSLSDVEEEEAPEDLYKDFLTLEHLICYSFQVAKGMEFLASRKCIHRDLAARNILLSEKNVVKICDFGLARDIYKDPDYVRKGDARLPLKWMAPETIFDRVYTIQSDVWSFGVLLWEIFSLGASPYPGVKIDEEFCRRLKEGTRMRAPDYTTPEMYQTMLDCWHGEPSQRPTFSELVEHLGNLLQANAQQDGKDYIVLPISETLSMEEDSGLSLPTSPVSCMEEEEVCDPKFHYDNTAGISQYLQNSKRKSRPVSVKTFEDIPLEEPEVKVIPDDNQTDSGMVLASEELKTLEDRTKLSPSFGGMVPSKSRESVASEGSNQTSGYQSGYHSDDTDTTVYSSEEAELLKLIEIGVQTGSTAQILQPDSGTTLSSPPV

[4] = biological target: Platelet-derived growth factor receptor beta (Homo sapiens, UniProt P09619); experiment: Inhibition of N-terminal GST tagged human PDGFRbeta (557 to 1106 end residues) cytoplasmic domain expressed in baculovirus expression system preincubated for 10 mins followed by fluorescein amidite-labelled peptide substrate addition measured after 1 hr by mobility shift assay
Chain of Platelet-derived growth factor receptor beta (P09619 whole entry, the tested form may be a part): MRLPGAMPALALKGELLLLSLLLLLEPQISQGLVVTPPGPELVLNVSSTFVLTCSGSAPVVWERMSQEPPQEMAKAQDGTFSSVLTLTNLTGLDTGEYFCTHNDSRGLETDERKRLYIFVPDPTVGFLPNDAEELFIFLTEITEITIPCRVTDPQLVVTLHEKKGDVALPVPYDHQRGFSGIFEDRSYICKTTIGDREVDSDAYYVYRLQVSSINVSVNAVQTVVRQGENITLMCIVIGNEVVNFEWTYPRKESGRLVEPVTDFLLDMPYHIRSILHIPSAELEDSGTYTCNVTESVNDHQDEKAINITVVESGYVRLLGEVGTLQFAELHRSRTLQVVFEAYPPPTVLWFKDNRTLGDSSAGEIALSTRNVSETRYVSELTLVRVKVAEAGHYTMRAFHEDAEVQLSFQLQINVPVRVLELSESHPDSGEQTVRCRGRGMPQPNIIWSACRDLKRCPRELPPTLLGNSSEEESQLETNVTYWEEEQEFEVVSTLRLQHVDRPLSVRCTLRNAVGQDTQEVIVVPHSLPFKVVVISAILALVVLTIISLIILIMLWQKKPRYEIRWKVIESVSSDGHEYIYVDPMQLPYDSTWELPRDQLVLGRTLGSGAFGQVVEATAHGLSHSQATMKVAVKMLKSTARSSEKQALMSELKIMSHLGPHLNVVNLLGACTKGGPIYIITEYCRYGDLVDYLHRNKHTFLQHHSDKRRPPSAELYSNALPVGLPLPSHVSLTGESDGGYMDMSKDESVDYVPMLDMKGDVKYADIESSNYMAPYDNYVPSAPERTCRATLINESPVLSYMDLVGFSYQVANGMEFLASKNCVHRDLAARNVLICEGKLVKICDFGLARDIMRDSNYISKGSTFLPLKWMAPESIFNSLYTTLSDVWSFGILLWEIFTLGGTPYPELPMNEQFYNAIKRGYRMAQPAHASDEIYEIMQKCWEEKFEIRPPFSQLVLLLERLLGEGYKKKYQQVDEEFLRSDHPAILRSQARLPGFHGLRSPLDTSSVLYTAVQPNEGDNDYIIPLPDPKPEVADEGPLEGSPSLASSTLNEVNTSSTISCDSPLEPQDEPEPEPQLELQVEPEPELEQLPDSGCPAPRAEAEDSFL
Procedure, shortened: (§2)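 Enzyme and compound were preincubated for 10 min at room temperature. FAM-labelled peptide plus ATP was then added and reacted 1 h at 28°C, stopped with EDTA buffer, and run in duplicate. Inhibition = (max − conversion)/(max − min) × 100.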

A549 = experiment: Antiproliferative activity against human A549 cells after 72 hrs by MTT assay; assay type: functional, cell-based; conditions: A549, 72 h
HT-29 [5] = experiment: Induction of apoptosis in human HT-29 cells assessed as early apoptotic cells at 0.3 uM measured after 48 hrs by Annexin-V-FITC/propidium iodide staining based flow cytometry (reference value: 0.99 %); assay type: functional
HUVEC [6] = experiment: Induction of apoptosis in HUVEC assessed as late apoptotic cells at 1 uM measured after 48 hrs by Annexin-V-FITC/propidium iodide staining based flow cytometry (reference value: 5.79 %); assay type: functional, Homo sapiens
HUVEC [7] = experiment: Induction of apoptosis in HUVEC measured after 48 hrs by Annexin-V-FITC/propidium iodide staining based flow cytometry; assay type: functional, cell-based; conditions: Homo sapiens
[8] = biological target: Fibroblast growth factor receptor 1 (Homo sapiens, UniProt P11362); experiment: Inhibition of N-terminal GST tagged human FGFR1 (398 to 822 end residues) cytoplasmic domain expressed in baculovirus expression system preincubated for 10 mins followed by fluorescein amidite-labelled peptide substrate addition measured after 1 hr by mobility shift assay
Chain of Fibroblast growth factor receptor 1 (P11362 whole entry, the tested form may be a part): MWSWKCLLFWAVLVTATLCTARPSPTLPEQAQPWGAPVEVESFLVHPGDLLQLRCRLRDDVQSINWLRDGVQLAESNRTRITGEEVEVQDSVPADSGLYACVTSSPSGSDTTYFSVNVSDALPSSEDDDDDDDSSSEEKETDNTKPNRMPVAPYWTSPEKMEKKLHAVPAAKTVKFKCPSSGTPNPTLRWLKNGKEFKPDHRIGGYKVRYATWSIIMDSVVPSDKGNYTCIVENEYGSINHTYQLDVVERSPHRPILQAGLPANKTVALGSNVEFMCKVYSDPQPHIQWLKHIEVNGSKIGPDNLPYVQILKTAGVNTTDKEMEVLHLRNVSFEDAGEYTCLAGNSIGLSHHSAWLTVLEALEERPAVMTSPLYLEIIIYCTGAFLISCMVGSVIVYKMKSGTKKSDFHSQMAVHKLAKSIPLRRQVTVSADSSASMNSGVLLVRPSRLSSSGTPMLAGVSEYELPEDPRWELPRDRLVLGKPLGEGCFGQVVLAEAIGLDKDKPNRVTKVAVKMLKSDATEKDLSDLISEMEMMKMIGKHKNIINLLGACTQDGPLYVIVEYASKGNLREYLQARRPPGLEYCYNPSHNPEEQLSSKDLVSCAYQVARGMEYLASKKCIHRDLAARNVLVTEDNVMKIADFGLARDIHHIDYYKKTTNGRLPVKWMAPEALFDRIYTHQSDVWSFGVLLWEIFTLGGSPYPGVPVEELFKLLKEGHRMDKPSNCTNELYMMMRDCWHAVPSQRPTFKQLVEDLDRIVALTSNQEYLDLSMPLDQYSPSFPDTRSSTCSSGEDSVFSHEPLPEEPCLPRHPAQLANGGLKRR

HT-29 [9] = experiment: Induction of apoptosis in human HT-29 cells assessed as early apoptotic cells at 3 uM measured after 48 hrs by Annexin-V-FITC/propidium iodide staining based flow cytometry (reference value: 0.99 %); assay type: functional
HT-29 [10] = experiment: Induction of apoptosis in human HT-29 cells assessed as late apoptotic cells at 1 uM measured after 48 hrs by Annexin-V-FITC/propidium iodide staining based flow cytometry (reference value: 10.60 %); assay type: functional
HT-29 [11] = experiment: Induction of apoptosis in human HT-29 cells assessed as late apoptotic cells at 3 uM measured after 48 hrs by Annexin-V-FITC/propidium iodide staining based flow cytometry (reference value: 10.60 %); assay type: functional
HUVEC [12] = experiment: Induction of apoptosis in HUVEC assessed as early apoptotic cells at 3 uM measured after 48 hrs by Annexin-V-FITC/propidium iodide staining based flow cytometry (reference value: 1.78 %); assay type: functional, Homo sapiens
MCF7 [13] = experiment: Induction of apoptosis in human MCF7 cells assessed as late apoptotic cells at 3 uM measured after 48 hrs by Annexin-V-FITC/propidium iodide staining based flow cytometry (reference value: 13.68 %); assay type: functional
MCF7 [14] = experiment: Induction of apoptosis in human MCF7 cells assessed as early apoptotic cells at 1 uM measured after 48 hrs by Annexin-V-FITC/propidium iodide staining based flow cytometry (reference value: 1.32 %); assay type: functional
HUVEC [15] = experiment: Induction of apoptosis in HUVEC assessed as late apoptotic cells at 3 uM measured after 48 hrs by Annexin-V-FITC/propidium iodide staining based flow cytometry (reference value: 5.79 %); assay type: functional, Homo sapiens
HUVEC [16] = experiment: Induction of apoptosis in HUVEC assessed as late apoptotic cells at 0.3 uM measured after 48 hrs by Annexin-V-FITC/propidium iodide staining based flow cytometry (reference value: 5.79 %); assay type: functional, Homo sapiens
MCF7 [17] = experiment: Induction of apoptosis in human MCF7 cells assessed as late apoptotic cells at 1 uM measured after 48 hrs by Annexin-V-FITC/propidium iodide staining based flow cytometry (reference value: 13.68 %); assay type: functional
HUVEC [18] = experiment: Induction of apoptosis in HUVEC assessed as early apoptotic cells at 0.3 uM measured after 48 hrs by Annexin-V-FITC/propidium iodide staining based flow cytometry (reference value: 1.78 %); assay type: functional, Homo sapiens
HEK-293T = experiment: Cytotoxicity against HEK293T cells assessed as reduction in cell viability at 10 uM after 72 hrs by MTT assay; assay type: cell-based; conditions: human
Procedure, shortened: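 HEK293T cells, about 4 × 10^3 per well, were grown in MEM with 10% FBS at 37°C in 5% CO2 for 24 h. Cells were then exposed to compound for 72 h. MTT was added at 5 µg/mL final for 4 h at 37°C and the formazan dissolved in DMSO. Absorbance was read at 492 nm with 630 nm as reference.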

MCF7 [19] = experiment: Induction of apoptosis in human MCF7 cells assessed as early apoptotic cells at 3 uM measured after 48 hrs by Annexin-V-FITC/propidium iodide staining based flow cytometry (reference value: 1.32 %); assay type: functional
MCF7 [20] = experiment: Induction of apoptosis in human MCF7 cells assessed as late apoptotic cells at 0.3 uM measured after 48 hrs by Annexin-V-FITC/propidium iodide staining based flow cytometry (reference value: 13.68 %); assay type: functional
MCF7 [21] = experiment: Induction of apoptosis in human MCF7 cells assessed as early apoptotic cells at 0.3 uM measured after 48 hrs by Annexin-V-FITC/propidium iodide staining based flow cytometry (reference value: 1.32 %); assay type: functional
HUVEC [22] = experiment: Induction of apoptosis in HUVEC assessed as early apoptotic cells at 1 uM measured after 48 hrs by Annexin-V-FITC/propidium iodide staining based flow cytometry (reference value: 1.78 %); assay type: functional, Homo sapiens
HT-29 [23] = experiment: Induction of apoptosis in human HT-29 cells assessed as late apoptotic cells at 0.3 uM measured after 48 hrs by Annexin-V-FITC/propidium iodide staining based flow cytometry (reference value: 10.60 %); assay type: functional
HT-29 [24] = experiment: Induction of apoptosis in human HT-29 cells assessed as early apoptotic cells at 1 uM measured after 48 hrs by Annexin-V-FITC/propidium iodide staining based flow cytometry (reference value: 0.99 %); assay type: functional
[25] = biological target: T1, Vascular endothelial growth factor receptor 2; experiment: as §1, with “system at 1 uM” for “system”, “assay relative to control” for “assay”; procedure, shortened: as §2

Structure (SMILES): COC(=O)c1ccc2c(c1)NC(=O)/C2=C(\Nc1ccc2nc(CN(C)C)oc2c1)c1ccccc1
- pIC50 [3]: < 6.00
- pIC50 [4]: < 6.30
- pIC50 (A549): < 4.00

Structure (SMILES): COC(=O)c1ccc2c(c1)NC(=O)/C2=C(\Nc1ccc(N(C)C(=O)CN2CCN(C)CC2)cc1)c1ccccc1 [NINTEDANIB]
- pIC50 (MCF7 [1]): 5.08
- pIC50 (HT-29 [2]): 6.08
- pIC50 (A549): 4.65

Structure (SMILES): COC(=O)c1ccc2c(c1)NC(=O)/C2=C(\Nc1ccc2c(c1)nc(CN1CCN(C)CC1)n2C)c1ccccc1
- pIC50 (MCF7 [1]): 4.65
- pIC50 (HT-29 [2]): 6.15
- pIC50 [4]: 7.21
- pIC50 (A549): 4.39

Structure (SMILES): CCn1c(C(=O)N2CCN(C)CC2)cc2cc(N/C(=C3\C(=O)Nc4cc(C(=O)OC)ccc43)c3ccccc3)ccc21
- pIC50 (HT-29 [2]): 5.66
- pIC50 [4]: 7.41
- pIC50 (A549): 4.92

Structure (SMILES): COC(=O)c1ccc2c(c1)NC(=O)/C2=C(\Nc1ccc2[nH]c(C(=O)N(C)C)cc2c1)c1ccccc1
- pIC50 (HT-29 [2]): < 4.00
- pIC50 [3]: < 6.00
- pIC50 (A549): < 4.00

Structure (SMILES): COC(=O)c1ccc2c(c1)NC(=O)/C2=C(\Nc1ccc2[nH]c(CN(C)C)cc2c1)c1ccccc1
- pIC50 (MCF7 [1]): 5.63
- pIC50 (HT-29 [2]): 6.01
- pIC50 (A549): 4.78

Structure (SMILES): CCn1cc(CN(C)C)c2cc(N/C(=C3\C(=O)Nc4cc(C(=O)OC)ccc43)c3ccccc3)ccc21
- pIC50 (MCF7 [1]): 5.26
- pIC50 (HT-29 [2]): 5.17
- pIC50 [4]: 7.46
- pIC50 (A549): 5.12

Structure (SMILES): COC(=O)c1ccc2c(c1)NC(=O)/C2=C(\Nc1ccc2c(c1)cc(C(=O)N1CCN(C)CC1)n2C)c1ccccc1
- pIC50 (HT-29 [2]): 5.96
- pIC50 [4]: 7.35
- pIC50 (A549): 4.12

Structure (SMILES): COC(=O)c1ccc2c(c1)NC(=O)/C2=C(\Nc1ccc2c(c1)nc(CN(C)C)n2C)c1ccccc1
- pIC50 (MCF7 [1]): < 4.00
- pIC50 (HT-29 [2]): 4.05
- pIC50 [4]: 7.34
- pIC50 (A549): < 4.00

Structure (SMILES): COC(=O)c1ccc2c(c1)NC(=O)/C2=C(\Nc1ccc2[nH]c(CN3CCN(C)CC3)cc2c1)c1ccccc1
- pIC50 (MCF7 [1]): 5.49
- pIC50 (HT-29 [2]): 6.49
- pIC50 [4]: 7.03
- pIC50 (A549): 4.41

Structure (SMILES): COC(=O)c1ccc2c(c1)NC(=O)/C2=C(\Nc1ccc2[nH]cc(CN3CCOCC3)c2c1)c1ccccc1
- pIC50 [4]: 6.62

Structure (SMILES): COC(=O)c1ccc2c(c1)NC(=O)/C2=C(\Nc1ccc2nc(CN3CCN(C)CC3)oc2c1)c1ccccc1
- pIC50 [4]: 6.93
- pIC50 (A549): < 4.00
- inhibition [25]: 79%

The next lines start with results.

- pIC50 (MCF7 [1]): 5.40
- pIC50 (HT-29 [2]): 6.89
- pIC50 [3]: < 6.00
- pIC50 [4]: 7.22
- pIC50 (A549): 5.64
Structure (SMILES): COC(=O)c1ccc2c(c1)NC(=O)/C2=C(\Nc1ccc2[nH]cc(CN(C)C)c2c1)c1ccccc1

- pIC50 (MCF7 [1]): 5.81
- pIC50 (HT-29 [2]): 5.93
- pIC50 [8]: 5.82
- pIC50 [4]: 7.66
- pIC50 (A549): 5.52
Structure (SMILES): COC(=O)c1ccc2c(c1)NC(=O)/C2=C(\Nc1ccc2[nH]c(C(=O)N3CCN(C)CC3)cc2c1)c1ccccc1
- Activity (HT-29 [5]): 2.31%
- Activity (HUVEC [6]): 77.6%
- Activity (HUVEC [7]): Dose-dependent effect
- Activity (HT-29 [9]): 0.05%
- Activity (HT-29 [10]): 74.82%
- Activity (HT-29 [11]): 98.81%
- Activity (HUVEC [12]): 1.51%
- Activity (MCF7 [13]): 94.04%
- Activity (MCF7 [14]): 0.65%
- Activity (HUVEC [15]): 93.77%
- Activity (HUVEC [16]): 17.62%
- Activity (MCF7 [17]): 34.43%
- Activity (HUVEC [18]): 5.68%
- Activity (HEK-293T): Non-Toxic
- Activity (MCF7 [19]): 0.28%
- Activity (MCF7 [20]): 18.25%
- Activity (MCF7 [21]): 1.27%
- Activity (HUVEC [22]): 3.97%
- Activity (HT-29 [23]): 14.15%
- Activity (HT-29 [24]): 0.44%

- pIC50 (MCF7 [1]): 5.40
- pIC50 (HT-29 [2]): 6.06
- pIC50 [3]: < 6.00
- pIC50 [4]: 7.04
- pIC50 (A549): 5.21
Structure (SMILES): COC(=O)c1ccc2c(c1)NC(=O)/C2=C(\Nc1ccc2c(c1)c(CN1CCN(C)CC1)cn2C)c1ccccc1

- pIC50 (MCF7 [1]): 5.64
- pIC50 (HT-29 [2]): 6.34
- pIC50 [4]: 7.19
- pIC50 (A549): 5.22
Structure (SMILES): COC(=O)c1ccc2c(c1)NC(=O)/C2=C(\Nc1ccc2c(c1)c(CN(C)C)cn2C)c1ccccc1

- pIC50 (MCF7 [1]): 5.25
- pIC50 (HT-29 [2]): 6.60
- pIC50 [4]: 7.31
- pIC50 (A549): 5.36
Structure (SMILES): COC(=O)c1ccc2c(c1)NC(=O)/C2=C(\Nc1ccc2c(c1)c(CN(C)C)cn2C(C)C)c1ccccc1

- pIC50 [4]: 6.87
- pIC50 (A549): 5.13
- inhibition [25]: 59%
Structure (SMILES): COC(=O)c1ccc2c(c1)NC(=O)/C2=C(\Nc1ccc2[nH]cc(CN3CCN(C)CC3)c2c1)c1ccccc1
